Tb hexokinase = blocks Trypanosoma brucei hexokinase 1 activity | recombinant TbHK1, G6PDH-coupled NADH A340 | inhibition, % at 10 µM | actives 0.11% (n = 220,000) | AID 1430;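 active means inhibition of 50% or more in the single-dose primary screen; inactive means inhibition below 50%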
Diaph inh CS = inhibits diaphorase or chemically oxidizes, flagging diaphorase assay artifacts. AID 1217. inhibition, % at 20 µM. actives 0.69% (n = 190,000). diaphorase resazurin-to-resorufin fluorescence, NADH, 16 min; bacterial (C. kluyveri) enzyme, not human;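 active means primary screen inhibition at 20 µM above a set limit, cut at about 50% in these data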;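 further: plate controls were DMSO with full reaction for no effect and wells lacking NADH for full effect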
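System: Bacterial diaphorase enzyme (C. kluyveri) | Incubation: 16-min room-temperature incubation before reading | Benchmarks: No-NADH positive control and DMSO neutral control | Measured by: Resorufin fluorescence 544/590 nm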
PfG6PD inh = PfG6PD (Plasmodium falciparum) enzyme inhibition. actives 0.78% (n = 350,000). inhibition, % at 20 µM. PfGluPho enzyme, NADPH resazurin-diaphorase fluorescence;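 active means inhibition reaching at least a set limit at 20 µM in the primary screen, cut at about 59% in these data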;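 further: 0% = DMSO wells with substrate and 100% = DMSO wells lacking glucose-6-phosphate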
HKDC1 inh = inhibitors of human hexokinase HKDC1. Q2TB90. recombinant HKDC1, G6PDH/diaphorase resazurin coupled fluorescence. inhibition, % at 20 µM. actives 0.16% (n = 340,000). AID 493160;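 active means inhibition above about 35% when tested at 20 µM, limit read from the data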;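 further: plate controls were DMSO wells with enzyme for no effect and DMSO wells lacking enzyme for full effect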
Target sequence (Q2TB90 whole entry, looked up): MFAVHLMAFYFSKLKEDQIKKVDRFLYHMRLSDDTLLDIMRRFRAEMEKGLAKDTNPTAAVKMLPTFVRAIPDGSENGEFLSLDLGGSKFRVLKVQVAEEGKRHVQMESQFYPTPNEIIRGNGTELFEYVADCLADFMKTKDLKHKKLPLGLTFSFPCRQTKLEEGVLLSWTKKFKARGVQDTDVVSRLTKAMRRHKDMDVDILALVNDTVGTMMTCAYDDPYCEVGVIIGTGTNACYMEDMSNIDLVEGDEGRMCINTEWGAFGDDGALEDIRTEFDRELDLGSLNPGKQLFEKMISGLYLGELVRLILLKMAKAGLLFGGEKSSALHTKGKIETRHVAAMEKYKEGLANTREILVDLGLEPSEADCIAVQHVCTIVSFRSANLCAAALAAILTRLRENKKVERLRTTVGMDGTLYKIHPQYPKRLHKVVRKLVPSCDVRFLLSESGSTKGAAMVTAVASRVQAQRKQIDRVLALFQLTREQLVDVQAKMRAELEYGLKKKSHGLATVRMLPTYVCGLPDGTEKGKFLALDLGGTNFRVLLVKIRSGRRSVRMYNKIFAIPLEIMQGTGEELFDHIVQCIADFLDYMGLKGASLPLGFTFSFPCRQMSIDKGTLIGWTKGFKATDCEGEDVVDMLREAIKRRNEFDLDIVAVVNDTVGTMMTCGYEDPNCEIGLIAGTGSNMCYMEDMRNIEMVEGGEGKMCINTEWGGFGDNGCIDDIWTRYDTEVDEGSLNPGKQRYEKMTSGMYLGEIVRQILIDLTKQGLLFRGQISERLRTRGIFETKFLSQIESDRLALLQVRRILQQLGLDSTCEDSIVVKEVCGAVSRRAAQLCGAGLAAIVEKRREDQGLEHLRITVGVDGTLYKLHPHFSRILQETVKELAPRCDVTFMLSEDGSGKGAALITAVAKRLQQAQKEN
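Material – in-house recombinant HK5 (HKDC1) enzyme · Quantity – HKDC1 at 5 µg/mL · Buffer or medium – pH 8.0 Tris buffer with 10 mM MgCl2 · Reagent – glucose with 1 mM ATP · Dosing – single 20 µM dose · Times – reaction time 90 min, room temperature, protected from light · Technique – resorufin fluorescence at 613 nm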
Diaphorase act = counter-screen for diaphorase-based assays: diaphorase activators and chemical reducers | Diaphorase/resazurin coupled assay, resorufin fluorescence, 16 min; active compounds read high; 1 = vehicle wells, 0 = NADH-free wells | actives 0.005% (n = 190,000) | activation factor at 20 µM | AID 1229;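 active means diaphorase activity raised at least twofold by the compound at 20 µM; inactive means activation factor below 2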
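Assay system: Purified diaphorase enzyme from Clostridium kluyveri | Amount: Enzyme 0.07 U/mL final | Dosing: Compound 20 µM once, DMSO 1% | Timing: 16 min reaction at room temperature | Detection: Fluorescence, excitation 544 nm and emission 590 nm | Evaluation: Higher resorufin formation from activation or reduction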
G6PDH CS = L. mesenteroides G6PDH inhibition counter-screen. inhibition, % at 5 µM. Purified L. mesenteroides G6PDH, diaphorase/resazurin coupled fluorescence, 45 min. AID 1020. actives 0.12% (n = 200,000); in the data active means inhibition above about 50%
PfG6PD confirm = PfG6PD inhibition, single-dose confirmed; shares compounds with PfG6PD inh; recombinant PfGluPho, NADPH-diaphorase-resazurin fluorescence; inhibition, % at 20 µM; actives 34% (n = 2,400); AID 504753;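 active means inhibition of at least 50% at 20 µM in any single replicate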;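 further: 0% = DMSO with substrate and 100% = DMSO lacking glucose-6-phosphate substrate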
Diaphorase 10uM = counter-screen for P. falciparum G6PD inhibitors: diaphorase inhibitors, oxidizers; shares compounds with PfG6PD inh; actives 39% (n = 820); AID 504862; diaphorase-coupled resazurin reduction, fluorescence, NADPH 10 uM; inhibition, % at 20 µM;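 active means average inhibition reaching 50% or more with the compound at 20 µM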;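 further: resorufin red fluorescence formed as diaphorase reduces resazurin using NADPH; 0% = DMSO with enzyme and 100% = DMSO without enzyme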
Diaph ctr 30uM = inhibits diaphorase or oxidizes, flagging false PfG6PD hits. AID 504863. actives 29% (n = 820). Diaphorase/resazurin coupled assay, resorufin fluorescence, 30 uM NADPH. inhibition, % at 20 µM. shares compounds with PfG6PD inh;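 active means inhibition averaging 50% or more, tested at 20 µM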;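 further: 0% = DMSO with enzyme and 100% = DMSO wells lacking diaphorase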
* marks the source's active call; other numbers are inactive results; / = no result shown. Sampled rows, rich in hits. Any-hit rate of the full collection: about 1.3%.

SMILES	Tb hexokinase	Diaph inh CS	PfG6PD inh	HKDC1 inh	Diaphorase act	G6PDH CS	PfG6PD confirm	Diaphorase 10uM	Diaph ctr 30uM
COc1ccccc1Nc1nnc(SCc2cc(=O)n3ccsc3n2)s1	-11	16	67*	10	0.8	-9	40	/	/
COc1ccc(-c2csc(/C(C#N)=C\c3ccc(O)c([N+](=O)[O-])c3)n2)cc1OC	-2	/	-25	17	/	/	/	/	/
Oc1ccc(/C=N/N=C(c2ccccc2)c2ccccc2)c(O)c1O	4	75*	75*	19	0.3	-28	73*	51*	35
CCOC(=O)CSc1nnc(NC(=O)c2cccc([N+](=O)[O-])c2)s1	-5	15	80*	12	0.9	10	58*	51*	39
CCc1cc2c(=O)c(-c3nc(C)cs3)coc2cc1O	-9	/	76*	-6	/	/	30	/	/
Cc1nc2ccccn2c1C(=O)NN=C1C2CC3CC(C2)CC1C3	4	8	-14	11	0.9	-5	/	/	/
O=C(Cn1sc2ccccc2c1=O)Nc1ccc(F)cc1	/	/	125*	/	/	/	106*	-13	15
N=C(N)c1ccc(N=Nc2c(O)ccc3c2[nH]c2ccccc23)cc1	/	/	78*	32	/	/	20	/	/
COc1cc2nc(CN3CCOCC3)n(CC(=O)NCC(F)(F)F)c(=O)c2cc1OC	0	/	-4	17	/	/	/	/	/
CC(=O)c1sc2nsc(SCCN3CCOCC3)c2c1N	-38	/	78*	-7	/	/	-17	/	/
Cn1c(CSc2nc3ccccc3n2C)nc2ccccc21	0	-2	78*	0	1	1	45	/	/
Cc1ccc(Cc2c(-c3ccc(C)cc3)nc3cc(C)ccn23)cc1	/	/	63*	/	/	/	6	/	/
Cc1ccc(Cc2c(-c3ccc(Cl)cc3)nc3cc(C)ccn23)cc1	/	/	96*	/	/	/	3	/	/
COc1ccccc1C(=O)Nc1nnc(S(=O)(=O)N2CCC(C)CC2)s1	/	/	1	-2	/	/	/	/	/
CC1(OC(=O)C2CCCC2)C(=O)C=C2C=C(c3ccsc3)N(c3ccccc3)C=C2C1=O (stereo not given)	-24	/	54	23	/	/	/	/	/
O=C(N=Nc1c(O)[nH]c2ccc([N+](=O)[O-])cc12)c1ccccc1Cl	-11	/	5	13	/	/	/	/	/
Cc1csc(NC(=O)c2cc3c(s2)CCCCC3)n1	-2	0	77*	7	1	3	10	/	/
Cc1cnc(C(=O)OCc2ccc(C#N)cc2)cn1	/	/	-13	2	/	/	/	/	/
O=C(CCSCCC(=O)NN=Cc1ccc(F)cc1)NN=Cc1ccc(F)cc1	/	/	16	-8	/	/	/	/	/
COC(=O)c1ccccc1NC(=O)c1cnn2c(C(F)F)cc(C3CC3)nc12	-5	-3	-29	-4	1	-34	/	/	/
Cn1c(NN)nc2sc3c(c2c1=O)CC(C)(C)OC3	14	9	65*	-15	0.9	12	34	/	/
Cn1cc(C2=C(c3ccc(Cl)cc3Cl)C(=O)NC2=O)c2ccccc21	/	/	66*	5	/	/	-1	/	/
CN(C)Cc1cc(C(F)(F)F)ccc1C(O)(c1ccccc1)c1ccccc1	/	/	10	1	/	/	/	/	/
CN1C/C(=C/c2ccncc2)C(=O)/C(=C/c2ccncc2)C1	/	/	-5	3	/	/	/	/	/
O=C(Nc1ccccc1Cl)C1CC(=O)n2c(nc3ccccc32)N1 (stereo not given)	-3	2	/	/	1	2	/	/	/
SMILES	Tb hexokinase	Diaph inh CS	PfG6PD inh	HKDC1 inh	Diaphorase act	G6PDH CS	PfG6PD confirm	Diaphorase 10uM	Diaph ctr 30uM
COc1ccccc1Nc1nc(N)nc(CSC(=S)N2CCCCC2)n1	-13	/	15	-3	/	/	/	/	/
Cc1ccn2c(Cc3ccccc3)c(-c3ccc(Br)cc3)nc2c1	/	/	108*	/	/	/	25	/	/
O[C@@H]1C[C@H](c2ccc(Cl)cc2)N(Cc2cccs2)C[C@H]1n1cc(-c2ccc(F)cc2)nn1	/	/	3	/	/	/	/	/	/
COc1ccc2c(=O)c(-c3nc(C)cs3)coc2c1	-6	6	3	2	0.9	-31	/	/	/
COc1ccc(NC(=O)CSc2nnc(-c3cccc(O)c3)o2)cc1	/	/	80*	2	/	/	39	/	/
CCOC(=O)c1c(C2COc3ccccc3O2)csc1NC(=O)c1ccco1 (stereo not given)	4	-2	84*	-38	1	-8	54*	-26	-16
COc1ccc(CCCC(=O)N/N=C/c2ccccc2OC)cc1	-10	14	98*	3	0.9	-1	67*	70*	57*
CC(=O)Oc1ccc2c(=O)c(/C=N/c3cc(=O)[nH]c(=S)[nH]3)coc2c1	-15	/	-27	-6	/	/	/	/	/
O=C(OCCN1C(=O)c2ccccc2C1=O)c1ccccc1	0	2	-14	-3	1	2	/	/	/
CN(C)c1nc(=NCc2cccs2)ss1	/	/	60*	-27	/	/	49*	4	-4
O=C(C1CCC(=O)N(C2CC2)C1)N1CCC(Oc2ccccc2F)CC1 (stereo not given)	/	/	-2	-7	/	/	/	/	/
COc1ccc(-c2noc(CCC(=O)N3CCN(c4ccc(F)cc4)CC3)n2)cc1	/	/	8	10	/	/	/	/	/
c1csc(-c2nn3c(C4COc5ccccc5O4)nnc3s2)c1 (stereo not given)	0	2	59*	-5	1	3	9	/	/
CC(=O)OCC1(C)CN(c2ccccc2)NC1=O (stereo not given)	-4	30	97*	11	0.7	19	90*	-1	-11
Cc1nnc(N/N=C/c2cc(C)n(-c3ccc(F)cc3)c2C)n1N	7	36	78*	-9	0.6	13	45	/	/
O=C1/C(=C/c2cccnc2)CC/C1=C\c1cccnc1	-40	3	11	6	1	-5	/	/	/
CCC(=O)N1CCN(c2ccc(NC(=O)c3cc4ccccc4o3)cc2Cl)CC1	-21	23	118*	1	0.8	-35	84*	72*	61*
O=S(=O)(c1cccc(Br)c1)N1CCN(CCc2ccccc2)CC1	/	/	-1	-4	/	/	/	/	/
O=S(=O)(c1ccc2oc(=S)[nH]c2c1)N1CCOCC1	/	/	66*	-7	/	/	19	/	/
COc1cc(-c2cc(=O)c3c(O)c(OC)c(OC)c(O)c3o2)ccc1O	-14	66*	88*	4	0.3	20	82*	46	25

Compound activity from PubChem BioAssay.
